Reference: ChEMBL document CHEMBL1123540, “Potential antitumor agents. 45. Synthesis, DNA-binding interaction, and biological activity of triacridine derivatives” (J Med Chem, 1986)
Values joined by “and” are separate entries in the source; they are usually repeats but may differ in a detail not shown here. Equal entries are not always repeated.

Key:
Nucleic Acid [1] = assay: Inhibitory concentration against ethidium bromide binding to DNA [poly(dA-dT)]; assay type: nucleic-acid assay
Method in brief: (§1)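 C50 is the micromolar drug concentration displacing 50% of ethidium bromide already bound to DNA, read by fluorescence. It is used as a comparative measure of DNA binding.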

Nucleic Acid [2] = assay: Inhibitory concentration against ethidium bromide binding to DNA [poly(dG-dC)]; assay type: nucleic-acid assay; method in brief: as §1
P388 [3] = assay: Optimal dose administered ip as a solution in 0.1 mL of 30% v/v ethanol-water after intraperitoneal inoculation of 10e6 P388 leukemia cells.; assay type: functional, Mus musculus
Method in brief: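 P388 leukemia cells (10^6) inoculated ip. Drug given ip in 30% v/v ethanol-water on days 1, 5 and 9, in mg/kg per day. The optimal dose is the one giving the best increase in lifespan over untreated tumor-bearing controls; >20% counted significant.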

[4] = In vitro inhibition of Escherichia coli DNA-dependent RNA polymerase using both calf thymus and phage T7 DNA template
Method in brief: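 E. coli RNA polymerase (0.65 μg) added to template DNA (2.5 μg; calf thymus or phage T7) plus drug. TCA-pyrophosphate precipitates counted by scintillation; IC50 from inhibition curves, mean of 2–4 determinations.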

L1210 = assay: Concentration of compound required to inhibit growth of L1210 leukemia cells in culture by 50%; assay type: functional, cell-based; settings: Mus musculus
Method in brief: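 L1210 leukemia cells grown in culture with continuous drug exposure for 70 h; IC50 in nanomolar, drug concentration giving 50% growth inhibition.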

P388 [5] = assay: Percentage increase in life span (ILS) of compound treated tumor-bearing animals compared to tumor-bearing controls when treated at the optimal dose.; assay type: functional, Mus musculus
Method in brief: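 P388 leukemia: 10^6 cells inoculated intraperitoneally; drug given i.p. in 30% v/v ethanol-water on days 1, 5 and 9. Dose is in mg/kg per day. ILS is the percent increase in lifespan over untreated tumor-bearing controls at the optimal dose. Values above 20% count as significant.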

Structure (SMILES) | C50 (Nucleic Acid [1]) | C50 (Nucleic Acid [2]) | IC50 [4] | IC50 (L1210) | Optimal dose (P388 [3]) | ILS (P388 [5])
Cl.O=C(CC(CC(=O)NCCCCCCNc1c2ccccc2nc2ccccc12)Nc1c2ccccc2nc2ccccc12)NCCCCCCNc1c2ccccc2nc2ccccc12 | 0.11 µM | 0.11 µM | 4.1 µM and 4 µM | 350 nM | 20 mg/kg/day | 21%
Cl.O=C(CCCC(=O)NCCCCCCCNc1c2ccccc2nc2ccccc12)NCCCCCCCNc1c2ccccc2nc2ccccc12 | 0.15 µM | 0.23 µM | 6.2 µM and 4.5 µM | 960 nM | 30 mg/kg/day | 
Cl.O=C(CC(CC(=O)NCCCCCNc1c2ccccc2nc2ccccc12)Nc1c2ccccc2nc2ccccc12)NCCCCCNc1c2ccccc2nc2ccccc12 | 0.35 µM | 0.25 µM | 4.1 µM and 4.5 µM | 580 nM | 8.9 mg/kg/day | 21%
Cl.O=C(CCCC(=O)NCCCCCNc1c2ccccc2nc2ccccc12)NCCCCCNc1c2ccccc2nc2ccccc12 | 0.28 µM | 0.24 µM | 5.2 µM and 4.2 µM | 170 nM | 20 mg/kg/day | 33%
Cl.O=C(CCCC(=O)NCCCCNc1c2ccccc2nc2ccccc12)NCCCCNc1c2ccccc2nc2ccccc12 | 0.28 µM | 0.13 µM | 4.6 µM and 4.1 µM | 240 nM | 20 mg/kg/day | 30%

Now from value to compound, other results behind:

C50 (Nucleic Acid [1]) | C50 (Nucleic Acid [2]) | IC50 [4] | IC50 (L1210) | Structure (SMILES) | Optimal dose (P388 [3]) | ILS (P388 [5])
0.1 µM | 0.19 µM | 13.2 µM and 12.8 µM | 800 nM | Cl.O=C(CC(CC(=O)NCCCNc1c2ccccc2nc2ccccc12)Nc1c2ccccc2nc2ccccc12)NCCCNc1c2ccccc2nc2ccccc12 | 8.9 mg/kg/day | 
0.1 µM | 0.14 µM | 4.6 µM and 3.7 µM | 590 nM | Cl.O=C(CC(CC(=O)NCCCCCCCNc1c2ccccc2nc2ccccc12)Nc1c2ccccc2nc2ccccc12)NCCCCCCCNc1c2ccccc2nc2ccccc12 | 20 mg/kg/day | 
0.08 µM | 0.13 µM | 5.9 µM and 5.4 µM | 2300 nM | Cl.O=C(CC(CC(=O)NCCCCNc1c2ccccc2nc2ccccc12)Nc1c2ccccc2nc2ccccc12)NCCCCNc1c2ccccc2nc2ccccc12 | 8.9 mg/kg/day | 
 |  | 7.5 µM and 6.2 µM | 350 nM | Cl.O=C(CCCC(=O)NCCCNc1c2ccccc2nc2ccccc12)NCCCNc1c2ccccc2nc2ccccc12 | 13.3 mg/kg/day | 
0.09 µM | 0.21 µM | 4.2 µM and 3.1 µM | 470 nM | NC(CC(=O)NCCCNc1c2ccccc2nc2ccccc12)CC(=O)NCCCNc1c2ccccc2nc2ccccc12 |  | 
0.22 µM | 0.33 µM | 4.9 µM and 4.7 µM | 250 nM | Cl.O=C(CCCC(=O)NCCCCCCNc1c2ccccc2nc2ccccc12)NCCCCCCNc1c2ccccc2nc2ccccc12 | 45 mg/kg/day | 
0.3 µM | 0.29 µM | 9.2 µM and 6.7 µM | 3080 nM | Cl.O=C(CCCC(=O)NCCNc1c2ccccc2nc2ccccc12)NCCNc1c2ccccc2nc2ccccc12 | 30 mg/kg/day | 
0.43 µM | 0.38 µM | 30.3 µM and 30 µM | 5900 nM | Cl.O=C(CC(CC(=O)NCCNc1c2ccccc2nc2ccccc12)Nc1c2ccccc2nc2ccccc12)NCCNc1c2ccccc2nc2ccccc12 | 3.9 mg/kg/day | 
